Experimental data taken from ChEMBL document CHEMBL2401668, “Evaluation of thiazole containing biaryl analogs as diacylglycerol acyltransferase 1 (DGAT1) inhibitors” (Eur J Med Chem, 2013).
Converted amounts (≈) assume the structure as drawn.

Experiments:
[1] = AUC (0 to t) in Swiss mouse at 10 mg/kg, po by ESI-LC/MS/MS method; type: ADME, organism-based; set-up: dose 10 mg/kg, route oral; conditions: plasma
In short: (§1)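 Oral dose of 10 mg/kg, given as a 1 mg/ml suspension in 0.5% CMC with Tween 80 to weighed Swiss mice (n = 4). Blood was drawn at 0.08–24 h, and plasma was kept on ice, centrifuged at 4 °C and stored at −80 °C. Levels were measured by ESI-LC/MS/MS. Parameters came from non-compartmental analysis: Cmax and Tmax read from the profile, AUC0–t by linear trapezoidal rule, AUCinf extrapolated, and T1/2 = 0.693/λz.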

Mus musculus = assay: Antihyperlipidemic activity in Swiss mouse assessed as reduction in plasma triglyceride level at 3 mg/kg, po after 1 to 4 hrs by acute fat tolerance test relative to control; type: functional; set-up: scale not given: the % may be the effect or the level left
In short: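 Fasted Swiss mice (4–5 weeks, 25–30 g) were given 3 mg/kg by oral gavage as a suspension in 0.5% CMC with Tween 80, or vehicle (0.5% CMC). An olive oil bolus (10 ml/kg) followed 1 h later. Plasma was taken at 1, 2, 3 and 4 h and triglycerides were measured with a kit. The triglyceride AUC0–4 h was expressed as percent reduction, with the vehicle group taken as 100%.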

[2] = Cmax in Swiss mouse at 10 mg/kg, po by ESI-LC/MS/MS method; type: ADME, organism-based; set-up: dose 10 mg/kg, route oral; conditions: in vivo; in short: as §1
[3] = Tmax in Swiss mouse at 10 mg/kg, po by ESI-LC/MS/MS method; type: ADME, organism-based; set-up: dose 10 mg/kg, route oral; conditions: in vivo; in short: as §1
[4] = AUC (infinity) in Swiss mouse at 10 mg/kg, po by ESI-LC/MS/MS method; type: ADME, organism-based; set-up: time infinity, dose 10 mg/kg, route oral; conditions: plasma; in short: as §1
[5] = Half life in Swiss mouse at 10 mg/kg, po by ESI-LC/MS/MS method; type: ADME, organism-based; set-up: dose 10 mg/kg, route oral; conditions: in vivo; in short: as §1
[6] = Solubility of the compound at pH 7.4; type: physicochemical; conditions: buffer

Row | AUC(0-t) [1] [ng·h/mL] | Cmax [2] [µM] | Tmax [3] [min] | AUC(0-inf) [4] [ng·h/mL] | half-life [5] [min] | solubility [6] [µg/mL] | SMILES | Activity (Mus musculus) [%]
1 | 5340 | 5.3 | 15 | 5350 | 37.2 | 10 (≈ 21.6 µM) | CC(C)[C@H](NC(=O)c1ccc(-c2ccc(Nc3nc4ccc(F)cc4s3)cc2)cc1)C(=O)O | 90
2 | 623 | 1.9 | 9.6 | 672 | 29.4 | – | CC(C)[C@H](NC(=O)c1ncc(-c2ccc(NC(=O)Nc3ccccc3Cl)cc2)s1)C(=O)O | 82
3 | 7060 | 11.3 | 10.2 | 7070 | 49.8 | – | CC(C)[C@H](NC(=O)c1ncc(-c2ccc(NC(=O)c3ccc(C(C)(C)C)cc3)cc2)s1)C(=O)O | 87
